Laboratory results: ChEMBL document CHEMBL1138224, “Design, synthesis, and biological evaluation of peptidomimetic inhibitors of factor XIa as novel anticoagulants” (J Med Chem, 2006)
Calls of active or inactive are those of the source. The calls are words filed in the database; no cut-off is given here.

Legend:
[1] = target: Coagulation factor XI (Homo sapiens, UniProt P03951); experiment: Inhibition of factor 11a
[2] = target: Coagulation factor X (Homo sapiens, UniProt P00742); experiment: Inhibition of factor 10a
Chain of Coagulation factor X (P00742 41-179 limits assumed): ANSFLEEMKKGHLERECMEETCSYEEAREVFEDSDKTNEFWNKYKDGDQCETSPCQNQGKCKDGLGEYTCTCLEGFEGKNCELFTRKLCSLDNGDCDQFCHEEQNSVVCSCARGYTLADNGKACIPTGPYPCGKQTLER
Chain of Coagulation factor X (P00742 235-488 limits assumed): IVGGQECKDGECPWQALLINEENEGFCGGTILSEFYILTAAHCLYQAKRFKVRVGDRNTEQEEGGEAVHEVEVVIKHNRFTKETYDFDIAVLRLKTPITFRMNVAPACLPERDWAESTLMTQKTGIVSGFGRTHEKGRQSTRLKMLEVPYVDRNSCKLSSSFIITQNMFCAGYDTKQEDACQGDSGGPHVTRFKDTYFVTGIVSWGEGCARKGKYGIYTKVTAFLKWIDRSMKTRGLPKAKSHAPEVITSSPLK

[3] = target: Prothrombin (Homo sapiens, UniProt P00734); experiment: Inhibition of thrombin
[4] = system: Plasma; experiment: Anticoagulant activity in human plasma measured by activated […] time; assay type: functional
Method in brief: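 Activated partial thromboplastin time in human plasma. Plasma was incubated with compound for 2 min. aPTT reagent was added and incubated 3 min. Prewarmed 30 mM CaCl2 was added and clotting was read up to 300 s. The concentration doubling clotting time was taken from the dose-response curve.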

[5] = system: Plasma; experiment: Anticoagulant activity in human plasma measured by prothrombin time; assay type: functional
Method in brief: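 Human plasma with compound prewarmed 3 min at 37 °C, then prewarmed thromboplastin reagent containing calcium added; clotting read over 300 s. Concentration doubling clotting time (2× PT) derived from dose-response curve.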

[6] = organism: Homo sapiens; experiment: Selectivity for factor 11a over thrombin
Method in brief: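 IC50s against factor XIa and thrombin were compared as fold selectivity. Both enzymes used Glp-Pro-Arg-AMC, with 50 nM enzyme and 50 µM substrate in Tris-HCl/NaCl/0.02% Tween 20 at pH 7.4. Ten-point endpoint assays ran for 15-30 min at 30 °C with AMC fluorescence read at 355/460 nm. IC50 came from a one-site dose-response fit.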

[7] = organism: Homo sapiens; experiment: Selectivity for factor 11a over factor 10a
Method in brief: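 Fold selectivity compared IC50s against factor XIa and factor Xa, both in Tris-HCl/NaCl/Tween 20 buffer at pH 7.4. FXIa: Glp-Pro-Arg-AMC, 50 nM enzyme, 50 µM substrate, 15-30 min at 30 °C. FXa: H-Pro-Phe-Arg-AMC at twice those concentrations, 60 min.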

[8] = target: T1, Coagulation factor VII (Homo sapiens, UniProt P08709); experiment: Inhibition of factor 7a
T1 sequence (P08709 whole entry): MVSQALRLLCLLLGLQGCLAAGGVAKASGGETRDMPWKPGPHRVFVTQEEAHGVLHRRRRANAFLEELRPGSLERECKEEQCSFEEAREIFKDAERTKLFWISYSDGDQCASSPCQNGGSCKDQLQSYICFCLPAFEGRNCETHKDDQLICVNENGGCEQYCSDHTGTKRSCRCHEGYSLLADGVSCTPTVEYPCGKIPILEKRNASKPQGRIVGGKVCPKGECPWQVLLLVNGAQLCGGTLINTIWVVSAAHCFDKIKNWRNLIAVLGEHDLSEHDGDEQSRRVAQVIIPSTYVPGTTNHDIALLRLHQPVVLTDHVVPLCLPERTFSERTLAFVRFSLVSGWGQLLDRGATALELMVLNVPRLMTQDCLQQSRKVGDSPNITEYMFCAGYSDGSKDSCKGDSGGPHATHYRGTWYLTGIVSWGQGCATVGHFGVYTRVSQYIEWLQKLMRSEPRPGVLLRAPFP

[9] = target: Plasma kallikrein (Homo sapiens, UniProt P03952); experiment: Inhibition of plasma kallikrein; assay type: cell-free
Chain of Plasma kallikrein (P03952 20-390 limits assumed): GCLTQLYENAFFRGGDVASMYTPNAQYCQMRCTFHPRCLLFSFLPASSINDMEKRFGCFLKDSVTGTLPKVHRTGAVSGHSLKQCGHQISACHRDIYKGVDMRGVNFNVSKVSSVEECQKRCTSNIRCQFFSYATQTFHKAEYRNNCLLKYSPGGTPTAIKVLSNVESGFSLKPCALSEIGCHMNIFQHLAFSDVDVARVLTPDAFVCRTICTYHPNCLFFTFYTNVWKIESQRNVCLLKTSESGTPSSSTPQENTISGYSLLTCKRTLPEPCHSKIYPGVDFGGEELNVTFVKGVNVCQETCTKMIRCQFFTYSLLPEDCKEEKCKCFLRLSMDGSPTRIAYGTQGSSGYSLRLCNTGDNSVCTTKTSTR
Chain of Plasma kallikrein (P03952 391-638 limits assumed): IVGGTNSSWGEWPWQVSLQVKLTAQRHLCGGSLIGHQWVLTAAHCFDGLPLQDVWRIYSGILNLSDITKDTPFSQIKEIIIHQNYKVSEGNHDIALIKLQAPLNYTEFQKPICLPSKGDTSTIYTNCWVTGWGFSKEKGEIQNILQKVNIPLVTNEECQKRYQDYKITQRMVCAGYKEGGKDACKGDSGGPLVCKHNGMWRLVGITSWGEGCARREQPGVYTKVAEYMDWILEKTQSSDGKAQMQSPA

[10] = target: Vitamin K-dependent protein C (Homo sapiens, UniProt P04070); experiment: Inhibition of activated protein C
Chain of Vitamin K-dependent protein C (P04070 43-197 limits assumed): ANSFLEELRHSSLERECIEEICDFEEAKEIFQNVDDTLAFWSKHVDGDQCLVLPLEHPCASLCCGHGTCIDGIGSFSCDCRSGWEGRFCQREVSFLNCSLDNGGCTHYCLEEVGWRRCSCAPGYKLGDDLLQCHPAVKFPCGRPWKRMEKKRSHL
Chain of Vitamin K-dependent protein C (P04070 212-461 limits assumed): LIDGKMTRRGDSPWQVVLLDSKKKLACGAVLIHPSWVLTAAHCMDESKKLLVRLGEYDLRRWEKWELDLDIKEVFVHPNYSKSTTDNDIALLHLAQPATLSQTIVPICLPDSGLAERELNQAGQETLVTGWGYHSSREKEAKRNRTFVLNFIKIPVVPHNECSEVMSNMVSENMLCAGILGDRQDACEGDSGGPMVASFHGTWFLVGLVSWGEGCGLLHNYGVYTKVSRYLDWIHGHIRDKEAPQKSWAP

[11] = Half life in iv dosed rat; assay type: ADME, organism-based; details: in vivo
[12] = Clearance in iv dosed rat; assay type: ADME, organism-based; details: in vivo
[13] = Volume of distribution in iv dosed rat; assay type: ADME, organism-based; details: in vivo, read-out: Vdss
[14] = target: Trypsin (Homo sapiens, UniProt P07477+P07478+P35030); experiment: Inhibition of trypsin; assay type: protein assay
Method in brief: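 Trypsin activity was read with the fluorogenic substrate Glp-Pro-Arg-AMC. Conditions were 50 nM enzyme and 50 µM substrate in 100 mM Tris-HCl, 200 mM NaCl and 0.02% Tween 20 at pH 7.4. Ten-point dose-response endpoints were taken after 15-30 min at 30 °C. Released AMC was read at ex 355/em 460 nm, and IC50 came from a one-site nonlinear least-squares fit.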

[15] = system: Rattus norvegicus; experiment: Efficacy in rat venous thrombosis model assessed as reduction in thrombus weight at 0.25 mg/kg, iv; assay type: functional, organism-based; parameters: dose 0.25 mg/kg
Method in brief: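 Intravenous infusion at 0.0625 or 0.25 mg/kg in 0.1 M NaOAc pH 4.0 vehicle, started 5 min before induction; clot isolated and weighed 10 min postchallenge. n = 9; Tukey-Kramer test versus vehicle.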

Chain of Coagulation factor XI (P03951 19-387 limits assumed): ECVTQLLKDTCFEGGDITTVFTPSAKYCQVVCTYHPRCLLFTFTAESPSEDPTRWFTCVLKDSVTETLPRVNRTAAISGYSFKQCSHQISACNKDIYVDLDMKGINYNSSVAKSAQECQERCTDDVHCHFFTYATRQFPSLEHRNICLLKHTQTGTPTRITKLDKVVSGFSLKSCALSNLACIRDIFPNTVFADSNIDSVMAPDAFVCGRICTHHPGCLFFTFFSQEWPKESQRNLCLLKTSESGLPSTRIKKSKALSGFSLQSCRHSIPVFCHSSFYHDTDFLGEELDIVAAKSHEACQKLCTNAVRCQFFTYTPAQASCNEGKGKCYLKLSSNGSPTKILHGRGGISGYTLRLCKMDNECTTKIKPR
Chain of Coagulation factor XI (P03951 388-625 limits assumed): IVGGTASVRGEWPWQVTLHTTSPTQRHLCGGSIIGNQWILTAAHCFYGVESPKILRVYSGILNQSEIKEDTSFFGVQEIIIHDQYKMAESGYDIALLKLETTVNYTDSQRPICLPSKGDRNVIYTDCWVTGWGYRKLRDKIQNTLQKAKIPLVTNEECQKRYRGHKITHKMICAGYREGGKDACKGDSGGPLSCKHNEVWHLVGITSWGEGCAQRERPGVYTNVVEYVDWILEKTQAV

Compound | IC50 [1] [nM] | IC50 [2] [nM] | IC50 [3] [nM] | other results
CC(C)C[C@H](NC(=O)NC(C)c1ccc(Br)cc1)C(=O)N[C@H](C(=O)N[C@@H](CCCNC(=N)N)C(=O)c1nccs1)C(C)C (some centres undefined) | 10 | 15000 | 1400 | Selectivity ratio [6]: 140; Selectivity ratio [7]: 1500
CC(C)[C@H](NC(=O)[C@@H](NC(=O)N[C@@H](C)c1ccc(Br)cc1)C1CCCCC1)C(=O)N[C@@H](CCCN=C(N)N)C(=O)c1nccs1 | 132 | 14900 | 5600 | –
CC(C)[C@H](NC(=O)[C@H](Cc1cccnc1)NC(=O)N[C@H](C)c1ccc(F)cc1)C(=O)N[C@@H](CCCN=C(N)N)C(=O)c1nccs1 | 28 | – | 523 | –
CC(C)[C@H](NC(=O)[C@H](CCCN=C(N)N)NC(=O)N[C@H](C)c1ccc(Br)cc1)C(=O)N[C@@H](CCCN=C(N)N)C(=O)c1nccs1 | 7 | 250 | 440 | –
CC(=O)N[C@@H](CC(C)C)C(=O)N[C@H](C(=O)N[C@@H](CCCN=C(N)N)C(=O)c1nccs1)C(C)C | – | > 200000 | > 200000 | –
CC(C)C[C@H](NC(=O)NCc1ccc(Cl)c(Cl)c1)C(=O)N[C@@H](Cc1ccccc1)C(=O)N[C@@H](CCCN=C(N)N)C(=O)c1nccs1 | 710 | 8500 | 27000 | –
CC(C)[C@H](NC(=O)[C@@H](NC(=O)N[C@H](C)c1ccc(Br)cc1)C1CCCCC1)C(=O)N[C@@H](CCCNC(=N)N)C(=O)c1nccs1 | 10 | 2700 | 976 | 2aPTT [4]: 15.4 µM; 2PT [5]: 178.6 µM
CC(C)C[C@H](NC(=O)OCc1ccccc1)C(=O)N[C@H](C(=O)N[C@@H](CCCN=C(N)N)C(=O)c1nccs1)C(C)C | 356 | – | – | –
CC(C)C[C@H](NC(=O)NCc1ccc(Cl)c(Cl)c1)C(=O)N[C@H](C(=O)N[C@@H](CCCN=C(N)N)C(=O)c1nccs1)C(C)C | 63 | > 20000 | 876 | –
CC(C)C[C@H](NC(=O)NCc1ccc(Cl)c(Cl)c1)C(=O)N[C@H](C(=O)N[C@@H](CCCN=C(N)N)C(=O)c1nccs1)C(C)(C)C | 9200 | > 200000 | 12000 | –
CC(C)C[C@H](NC(=O)NCc1ccc(Cl)c(Cl)c1)C(=O)N[C@@H](Cc1ccc(O)cc1)C(=O)N[C@@H](CCCNC(=N)N)C(=O)c1nccs1 | 200 | 1700 | 1000 | –
CCC(C)[C@H](NC(=O)[C@H](CC(C)C)NC(=O)NCc1ccc(Cl)c(Cl)c1)C(=O)N[C@@H](CCCN=C(N)N)C(=O)c1nccs1 (some centres undefined) | 76 | 85000 | 2600 | –
CC(C)[C@H](NC(=O)[C@H](Cc1ccc(O)cc1)NC(=O)N[C@H](C)c1ccc(Br)cc1)C(=O)N[C@@H](CCCN=C(N)N)C(=O)c1nccs1 | 6 | 1600 | 2040 | IC50 [8]: 38000 nM; IC50 [9]: 10 nM; IC50 [10]: 20700 nM; half-life [11]: 45 min; clearance [12]: 32 mL/min/kg; Vd [13]: 0.236 L/kg
CC(C)C[C@H](NC(=O)NCc1ccc(Cl)c(Cl)c1)C(=O)N[C@@H](C)C(=O)N[C@@H](CCCNC(=N)N)C(=O)c1nccs1 | 920 | 22000 | 10000 | –
CC(C)[C@H](NC(=O)[C@H](Cc1ccc(O)cc1)NC(=O)N[C@H](C)c1ccc(Br)cc1)C(=O)N[C@@H](CCCNC(=N)N)C(=O)c1nccs1 | – | – | – | IC50 [14]: 12 nM; Activity [15]: Active; Selectivity ratio [6]: 340; Selectivity ratio [7]: 267; 2aPTT [4]: 2.4 µM; 2PT [5]: 25 µM
CC(C)C[C@H](NC(=O)NCc1ccc(Cl)cc1Cl)C(=O)N[C@H](C(=O)N[C@@H](CCCN=C(N)N)C(=O)c1nccs1)C(C)C | 45 | 13000 | 386 | –
CC(C)C[C@H](NC(=O)NCc1ccc(Cl)c(Cl)c1)C(=O)N[C@H](C(=O)N[C@@H](CCCNC(=N)N)C(=O)c1nccs1)C1CCCCC1 | 340 | > 200000 | 7700 | –

Now from value to molecule, other results behind:

IC50 [1] [nM] | IC50 [2] [nM] | IC50 [3] [nM] | Compound | other results
8 | 1600 | 400 | CC(C)[C@H](NC(=O)[C@H](CC(N)=O)NC(=O)N[C@H](C)c1ccc(Br)cc1)C(=O)N[C@@H](CCCNC(=N)N)C(=O)c1nccs1 | 2aPTT [4]: 0.56 µM; 2PT [5]: 26.3 µM
29 | 2100 | 710 | CC(C)[C@H](NC(=O)[C@H](Cc1c[nH]c2ccccc12)NC(=O)N[C@H](C)c1ccc(Br)cc1)C(=O)N[C@@H](CCCNC(=N)N)C(=O)c1nccs1 | –
114 | > 20000 | 3100 | CC(C)C[C@H](NC(=O)NCc1ccc(F)cc1)C(=O)N[C@H](C(=O)N[C@@H](CCCNC(=N)N)C(=O)c1nccs1)C(C)C | –
533 | – | 606 | CC(C)[C@H](NC(=O)[C@H](Cc1cccnc1)NC(=O)N[C@@H](C)c1ccc(F)cc1)C(=O)N[C@@H](CCCNC(=N)N)C(=O)c1nccs1 | –
258 | 14300 | 2100 | CCOC(=O)C(Cc1ccccc1)NC(=O)NN[C@@H](Cc1ccccc1)C(=O)N[C@H](C(=O)N[C@@H](CCCNC(=N)N)C(=O)c1nccs1)C(C)C (some centres undefined) | –
403 | 15400 | 2100 | CCOC(=O)C(CC(C)C)NC(=O)NN[C@@H](Cc1ccccc1)C(=O)N[C@H](C(=O)N[C@@H](CCCNC(=N)N)C(=O)c1nccs1)C(C)C (some centres undefined) | –
30 | 1900 | 1100 | CC(C)[C@H](NC(=O)[C@H](CCCNC(N)=O)NC(=O)N[C@H](C)c1ccc(Br)cc1)C(=O)N[C@@H](CCCNC(=N)N)C(=O)c1nccs1 | 2aPTT [4]: 1.35 µM; 2PT [5]: 48.6 µM
2300 | – | – | CC(C)[C@H](NC(=O)[C@H](Cc1ccccc1)NNS(=O)(=O)c1ccc(Cl)c(Cl)c1)C(=O)N[C@@H](CCCNC(=N)N)C(=O)c1nccs1 | –
2600 | – | – | CC(C)[C@H](NC(=O)[C@H](Cc1ccccc1)NNC(=O)Cc1ccco1)C(=O)N[C@@H](CCCNC(=N)N)C(=O)c1nccs1 | –
136 | > 20000 | 2800 | CC(C)C[C@H](NC(=O)NCc1ccccc1)C(=O)N[C@H](C(=O)N[C@@H](CCCNC(=N)N)C(=O)c1nccs1)C(C)C | –
160 | – | 4300 | CC(C)[C@H](NC(=O)[C@H](Cc1ccccc1)NNC(=O)NCc1ccc(F)cc1)C(=O)N[C@@H](CCCNC(=N)N)C(=O)c1nccs1 | –
1920 | > 20000 | 935 | CC(C)[C@H](NC(=O)[C@H](Cc1ccccc1)NNC(=O)Nc1ccccc1)C(=O)N[C@@H](CCCNC(=N)N)C(=O)c1nccs1 | –
2200 | – | – | CC(C)[C@H](NC(=O)[C@H](Cc1ccccc1)NNC(=O)c1ccco1)C(=O)N[C@@H](CCCNC(=N)N)C(=O)c1nccs1 | –
90 | 14200 | 6700 | CC(C)[C@H](NC(=O)[C@H](Cc1ccccc1)NNC(=O)NCc1ccc(Cl)c(Cl)c1)C(=O)N[C@@H](CCCNC(=N)N)C(=O)c1nccs1 | –
12 | 1400 | 1400 | CC(C)[C@H](NC(=O)[C@H](Cc1cccnc1)NC(=O)N[C@H](C)c1ccc(Br)cc1)C(=O)N[C@@H](CCCNC(=N)N)C(=O)c1nccs1 | Selectivity ratio [7]: 200; 2aPTT [4]: 2.4 µM; 2PT [5]: 31 µM
